Measurements of several laboratories.
Each line is one published result; the experiments were not run side by side.
Target: Serine/threonine-protein kinase Nek2 (NEK2, Homo sapiens, UniProt P51955)
Sequence (P51955 1-445, as in one of the studies): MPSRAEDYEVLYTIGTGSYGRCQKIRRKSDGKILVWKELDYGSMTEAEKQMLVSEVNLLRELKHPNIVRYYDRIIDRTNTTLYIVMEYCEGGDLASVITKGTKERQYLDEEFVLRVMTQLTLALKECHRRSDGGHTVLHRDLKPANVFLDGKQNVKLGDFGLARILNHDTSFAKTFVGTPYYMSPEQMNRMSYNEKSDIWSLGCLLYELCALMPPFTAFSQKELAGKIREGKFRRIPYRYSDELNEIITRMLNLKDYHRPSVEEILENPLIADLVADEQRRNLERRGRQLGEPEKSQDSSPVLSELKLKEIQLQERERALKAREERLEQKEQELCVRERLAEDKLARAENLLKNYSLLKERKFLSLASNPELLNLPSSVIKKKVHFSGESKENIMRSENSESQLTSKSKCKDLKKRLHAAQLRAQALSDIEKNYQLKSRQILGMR

For `COc1ncc2cc3ccccc3nc2c1C#N`, the remaining binding was 85% (cell-free assay, competition with immobilised ligand; 5 µM).
The remaining binding of `C[C@H]1CCN(c2nccc(-c3cnn4ncccc34)n2)C1` is reported as 90% (binding; 1 µM).
`CC1=C(C#N)C(c2ccc3c(c2)c(NC(=O)c2ccccc2C)nn3C)C(C#N)=C(C)N1` gave a remaining binding of 100% (cell-free assay, competition with immobilised ligand; 1 µM).
`O=C(c1ccc(Nc2ncc(Cl)c(-c3cc4ccccc4s3)n2)cc1)N1CCC(N2CCCC2)CC1` gave a remaining binding of 83% (binding, competition with immobilised ligand; 1 µM).
`CNC(=O)[C@@H]1CC[C@@H](n2c(-c3ccc4cnccc4c3)nc3ccc(C(=O)NCc4cccc(C(N)=O)c4)cc32)C1` gave a remaining binding of 97% (binding, competition with immobilised ligand; 1 µM).
For `c1cncc(-c2cccc(Nc3nccc(NC4CCCCC4)n3)c2)c1`, the remaining binding was 97% (binding, competition with immobilised ligand; 10 µM).
With `CC1CCCN1c1nccc(-c2cnn3ncccc23)n1` (centres unmarked) the remaining binding was 100% (binding; 1 µM).
`C=CC(=O)N1CCC(C(=O)NCC(=O)N2CCN(c3nc(-c4cnc(N)nc4C(F)F)nc(N4CCOCC4)n3)CC2)CC1` has a remaining binding of 95% (binding, competition with immobilised ligand; 1 µM).
The remaining binding of `CC(=O)N1CCC(c2ccc(C(=O)NC(=N)N)cc2C(F)(F)F)CC1` is reported as 100% (cell-free assay, competition with immobilised ligand; 1 µM).
The remaining binding of `O=C(Nc1c[nH]nc1C(=O)NC1CCNCC1)c1cc(F)cc(F)c1` is reported as 93% (binding, competition with immobilised ligand; 1 µM).
For `Cn1cc(Cl)c2c(Oc3c(F)cc(Nc4cc(Cl)nc(N)n4)cc3F)ccnc21`, the remaining binding was 100% (cell-free assay, competition with immobilised ligand; 0.1 µM).
For `CN(C)c1nccc(-c2cnn3ncccc23)n1`, the remaining binding was 100% (binding; 1 µM).
`O=C(NCCCN1CCOCC1)c1ccc(Nc2ncc(Cl)c(-c3ccc(Cl)s3)n2)cc1` gave a remaining binding of 75% (binding, competition with immobilised ligand; 1 µM).
With `FC(F)(F)Oc1cccc(-c2cnc3ccc(-c4ccncc4)nn23)c1` the remaining binding was 74% (cell-free assay, competition with immobilised ligand; 5 µM).
The remaining binding of `CN(c1nccc(-c2cnn3ncccc23)n1)C1CC1` is reported as 100% (binding; 1 µM).
For `O=C(NCCCC1CCCCC1)c1ccc(CNC(=O)c2cnn(-c3ccccc3)c2C(F)(F)F)cc1`, the remaining binding was 100% (cell-free assay, competition with immobilised ligand; 0.1 µM).
`N[C@@H]1CCN(c2nccc(-c3cnn4ncccc34)n2)C1` gave a remaining binding of 100% (binding; 1 µM).
`Cn1nc(C(F)(F)F)cc1-c1cnc(N2CCc3cc(S(=O)(=O)Nc4c(F)cc(Cl)cc4F)cc(N4CCCC4=O)c32)nc1` gave a remaining binding of 100% (cell-free assay, competition with immobilised ligand; 1 µM).
`CN(C)c1nccc(-c2cnc3ncccn23)n1` gave a remaining binding of 93% (binding; 1 µM).
`COCCOc1nc(-c2ccc(Cl)nc2)nc2c1CN(C(=O)c1ncn3ccccc13)CC2` gave a remaining binding of 100% (cell-free assay, competition with immobilised ligand; 0.1 µM).
